Source: ChEMBL document CHEMBL1828601, “Small molecule peptidomimetic inhibitors of importin α/β mediated nuclear transport” (Bioorg Med Chem, 2010)
Calls of active or inactive are those of the source. The rule behind the calls is not given here.

What was measured:
FGM [1] = test: Inhibition of importin alpha/beta-mediated nuclear transportation of Alexa555-GST-M9 in human FGM cell nucleus at 500 uM after 30 mins by fluorescence microscopy; assay type: cell-based
Outline: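 Transportin-dependent import measured the same way in permeabilized FGM cells, with 0.5 μM Alexa555-GST-M9 cargo in place of BSA-NLS. Conditions: 3 mg/ml HeLa cytosol, ATP-regenerating system, 0.2 mM GTP, 1% DMSO, 30 min at 30°C. Positive control was 1 mg/ml WGA. Nuclear cargo fluorescence quantified per nucleus by automated imaging.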

FGM [2] = test: Inhibition of importin alpha/beta-mediated nuclear transportation of Alexa555-BSA-NLS in human FGM cell nucleus at 500 uM after 30 mins by fluorescence microscopy; assay type: cell-based

Compound | inhibition (FGM [1]) | inhibition (FGM [2])
N[C@@H](CC(=O)O)C(=O)Nc1ccc(C(=O)N[C@@H](CCc2ccccc2)C(=O)O)cc1OCc1ccc(Cl)cc1 | Active | Active
CC[C@H](C)[C@H](NC(=O)c1ccc(NC(=O)CN)c(OCc2c[nH]cn2)c1)C(=O)O | inactive | inactive
C[C@@H](O)[C@H](N)C(=O)N1C[C@@H](C(=O)NCCc2c[nH]cn2)[C@H](C(=O)NCCc2c[nH]c3ccccc23)C1 | inactive | inactive
NCCCCNC(=O)[C@@H]1CN(C(=O)[C@@H](N)CCCCN)C[C@H]1C(=O)NCCc1ccc2ccccc2c1 | inactive | inactive
CC[C@H](C)[C@H](NC(=O)c1ccc(NC(=O)[C@@H](N)Cc2c[nH]c3ccccc23)c(OCc2c[nH]cn2)c1)C(=O)O | inactive | inactive
NCCCC[C@H](N)C(=O)Nc1ccc(C(=O)N[C@@H](CCc2ccccc2)C(=O)O)cc1OCc1ccc(Cl)cc1 | inactive | inactive
NCCCCNC(=O)[C@@H]1CN(C(=O)[C@@H](N)CCc2ccccc2)C[C@H]1C(=O)NCCc1ccc2ccccc2c1 | inactive | inactive
N[C@@H](CC(=O)O)C(=O)N1C[C@@H](C(=O)NCCc2c[nH]cn2)[C@H](C(=O)NCCc2c[nH]c3ccccc23)C1 | inactive | inactive
CC[C@H](C)[C@H](NC(=O)c1ccc(NC(=O)[C@@H](N)Cc2ccc(O)cc2)c(OCc2c[nH]cn2)c1)C(=O)O | inactive | inactive
NCCCC[C@H](N)C(=O)N1C[C@@H](C(=O)NCCc2c[nH]cn2)[C@H](C(=O)NCCc2c[nH]c3ccccc23)C1 | inactive | inactive
CC[C@H](C)[C@H](N)C(=O)N1C[C@@H](C(=O)NCCCCN)[C@H](C(=O)NCCc2ccc3ccccc3c2)C1 | inactive | inactive
CC[C@H](C)[C@H](NC(=O)c1ccc(NC(=O)[C@@H](N)CCc2ccccc2)c(OCc2c[nH]cn2)c1)C(=O)O | Active | Active
N[C@@H](CCc1ccc(Cl)cc1)C(=O)N1C[C@@H](C(=O)NCCc2c[nH]cn2)[C@H](C(=O)NCCc2c[nH]c3ccccc23)C1 | inactive | inactive
CC[C@H](C)[C@H](NC(=O)c1ccc(NC(=O)[C@@H](N)CC(N)=O)c(OCc2c[nH]cn2)c1)C(=O)O | inactive | inactive
CC[C@@H](C)[C@H](NC(=O)c1ccc(NC(=O)[C@@H](N)CCCCN)c(OCc2c[nH]cn2)c1)C(=O)O | inactive | inactive
NCCCCNC(=O)[C@@H]1CN(C(=O)[C@@H](N)CCc2ccc(Cl)cc2)C[C@H]1C(=O)NCCc1ccc2ccccc2c1 | inactive | inactive
C[C@@H](O)[C@H](N)C(=O)Nc1ccc(C(=O)N[C@@H](CCc2ccccc2)C(=O)O)cc1OCc1ccc(Cl)cc1 | inactive | inactive
NCCCCNC(=O)[C@@H]1CN(C(=O)[C@@H](N)CO)C[C@H]1C(=O)NCCc1ccc2ccccc2c1 | inactive | inactive
CC(C)[C@H](N)C(=O)Nc1ccc(C(=O)N[C@@H](CCc2ccccc2)C(=O)O)cc1OCc1ccc(Cl)cc1 | inactive | inactive
N[C@@H](CCc1ccc(O)cc1)C(=O)N1C[C@@H](C(=O)NCCc2c[nH]cn2)[C@H](C(=O)NCCc2c[nH]c3ccccc23)C1 | inactive | inactive
NC(=O)C[C@H](N)C(=O)Nc1ccc(C(=O)N[C@@H](CCc2ccccc2)C(=O)O)cc1OCc1ccc(Cl)cc1 | Active | Active
N[C@@H](Cc1cnc[nH]1)C(=O)N1C[C@@H](C(=O)NCCc2c[nH]cn2)[C@H](C(=O)NCCc2c[nH]c3ccccc23)C1 | inactive | inactive
CC[C@H](N)C(=O)Nc1ccc(C(=O)N[C@@H](CCc2ccccc2)C(=O)O)cc1OCc1ccc(Cl)cc1 | Active | Active
NCCCCNC(=O)[C@@H]1CN(C(=O)[C@@H](N)CCc2ccc(O)cc2)C[C@H]1C(=O)NCCc1ccc2ccccc2c1 | inactive | inactive
C[C@H](N)C(=O)N1C[C@@H](C(=O)NCCc2c[nH]cn2)[C@H](C(=O)NCCc2c[nH]c3ccccc23)C1 | inactive | inactive
C[C@@H](O)[C@H](N)C(=O)N1C[C@@H](C(=O)NCCCCN)[C@H](C(=O)NCCc2ccc3ccccc3c2)C1 | inactive | inactive
N[C@@H](Cc1ccc(O)cc1)C(=O)N1C[C@@H](C(=O)NCCc2c[nH]cn2)[C@H](C(=O)NCCc2c[nH]c3ccccc23)C1 | Active | Active

Compound | inhibition (FGM [1]) | inhibition (FGM [2])
CC(C)[C@H](N)C(=O)N1C[C@@H](C(=O)NCCc2c[nH]cn2)[C@H](C(=O)NCCc2c[nH]c3ccccc23)C1 | inactive | inactive
COc1ccc(C[C@H](N)C(=O)N2C[C@@H](C(=O)NCCCCN)[C@H](C(=O)NCCc3ccc4ccccc4c3)C2)cc1 | inactive | inactive
NCCCCNC(=O)[C@@H]1CN(C(=O)[C@@H](N)Cc2ccc(Cl)cc2)C[C@H]1C(=O)NCCc1ccc2ccccc2c1 | inactive | inactive
CC[C@@H](C)[C@H](N)C(=O)Nc1ccc(C(=O)N[C@@H](CCc2ccccc2)C(=O)O)cc1OCc1ccc(Cl)cc1 | Active | Active
N[C@@H](Cc1ccc(Cl)cc1)C(=O)N1C[C@@H](C(=O)NCCc2c[nH]cn2)[C@H](C(=O)NCCc2c[nH]c3ccccc23)C1 | Active | Active
N[C@@H](Cc1c[nH]c2ccccc12)C(=O)Nc1ccc(C(=O)N[C@@H](CCc2ccccc2)C(=O)O)cc1OCc1ccc(Cl)cc1 | Active | Active
N[C@@H](CO)C(=O)N1C[C@@H](C(=O)NCCc2c[nH]cn2)[C@H](C(=O)NCCc2c[nH]c3ccccc23)C1 | inactive | inactive
CSCC[C@H](N)C(=O)N1C[C@@H](C(=O)NCCCCN)[C@H](C(=O)NCCc2ccc3ccccc3c2)C1 | inactive | inactive
CC[C@H](C)[C@H](NC(=O)c1ccc(NC(=O)[C@@H](N)Cc2ccccc2)c(OCc2c[nH]cn2)c1)C(=O)O | inactive | inactive
N[C@@H](Cc1c[nH]cn1)C(=O)Nc1ccc(C(=O)N[C@@H](CCc2ccccc2)C(=O)O)cc1OCc1ccc(Cl)cc1 | inactive | inactive
CC[C@@H](C)[C@H](NC(=O)c1ccc(NC(=O)[C@@H](N)Cc2c[nH]cn2)c(OCc2c[nH]cn2)c1)C(=O)O | Active | Active
CC[C@H](N)C(=O)Nc1ccc(C(=O)N[C@H](C(=O)O)[C@@H](C)CC)cc1OCc1c[nH]cn1 | inactive | inactive
CC[C@@H](C)[C@H](NC(=O)c1ccc(NC(=O)[C@@H](N)CC(=O)O)c(OCc2c[nH]cn2)c1)C(=O)O | inactive | inactive
CSCC[C@H](N)C(=O)N1C[C@@H](C(=O)NCCc2c[nH]cn2)[C@H](C(=O)NCCc2c[nH]c3ccccc23)C1 | inactive | inactive
CC[C@H](C)[C@H](NC(=O)c1ccc(NC(=O)[C@H](C)N)c(OCc2c[nH]cn2)c1)C(=O)O | inactive | inactive
NCCCCNC(=O)[C@@H]1CN(C(=O)[C@@H](N)CC(=O)O)C[C@H]1C(=O)NCCc1ccc2ccccc2c1 | inactive | inactive
N[C@@H](Cc1ccc2ccccc2c1)C(=O)Nc1ccc(C(=O)N[C@@H](CCc2ccccc2)C(=O)O)cc1OCc1ccc(Cl)cc1 | inactive | inactive
CC[C@@H](C)[C@H](NC(=O)c1ccc(NC(=O)[C@@H](N)[C@@H](C)O)c(OCc2c[nH]cn2)c1)C(=O)O | inactive | inactive
COc1ccc(C[C@H](N)C(=O)N2C[C@@H](C(=O)NCCc3c[nH]cn3)[C@H](C(=O)NCCc3c[nH]c4ccccc34)C2)cc1 | Active | Active
CC[C@H](C)[C@H](NC(=O)c1ccc(NC(=O)[C@@H](N)CC(C)C)c(OCc2c[nH]cn2)c1)C(=O)O | inactive | inactive
CC[C@@H](C)[C@H](N)C(=O)Nc1ccc(C(=O)N[C@H](C(=O)O)[C@@H](C)CC)cc1OCc1c[nH]cn1 | inactive | inactive
CSCC[C@H](N)C(=O)Nc1ccc(C(=O)N[C@@H](CCc2ccccc2)C(=O)O)cc1OCc1ccc(Cl)cc1 | Active | Active
N[C@@H](Cc1ccc(O)cc1)C(=O)Nc1ccc(C(=O)N[C@@H](CCc2ccccc2)C(=O)O)cc1OCc1ccc(Cl)cc1 | Active | Active
NCCCCNC(=O)[C@@H]1CN(C(=O)[C@@H](N)CC(N)=O)C[C@H]1C(=O)NCCc1ccc2ccccc2c1 | inactive | inactive
CC(C)C[C@H](N)C(=O)Nc1ccc(C(=O)N[C@@H](CCc2ccccc2)C(=O)O)cc1OCc1ccc(Cl)cc1 | Active | Active
NCCCCNC(=O)[C@@H]1CN(C(=O)[C@@H](N)Cc2ccccc2)C[C@H]1C(=O)NCCc1ccc2ccccc2c1 | inactive | inactive
CC(C)C[C@H](N)C(=O)N1C[C@@H](C(=O)NCCCCN)[C@H](C(=O)NCCc2ccc3ccccc3c2)C1 | inactive | inactive
